Here are results for 97 compounds from ChEMBL document CHEMBL4513216, “Probing the Open Global Health Chemical Diversity Library for Multistage-Active Starting Points for Next-Generation Antimalarials” (ACS Infect Dis, 2020).

A short description of this data set: Toxicity liver stage against HepG2, at 10uM. It is filed as cell-based. The arrangement: test concentration 10 uM, cell line HepG2-A16-CD81EGFP. The note with it: human, HepG2-A16-CD81EGFP cells; read-out: INHIBITION
The method in brief:
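Uninfected HepG2-A16-CD81EGFP cells, 3 × 10^3 per well, 1536-well, plated on prespotted compound at 10 μM final, parasite-free screening media added to match infected plates; puromycin 10 μM positive, DMSO 0.5% negative; run in parallel with 48 h PbLuc assay at 37 °C, 5% CO2; viability by CellTiter-Glo luminescence, normalized to controls.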
For `COc1cc(N2C[C@H]3CN(Cc4ccccn4)C[C@H]3C2)ncn1`, the cytotoxicity at 10 µM is -96.3%.
The value for `CCS(=O)(=O)N1CCC(c2nnc(C(F)(F)F)o2)CC1` was -11%.
The value for `COc1cc(CNCC(O)c2cccc(F)c2)cc2c1OCO2` (configuration not stated) was -6.31%; that for `O=C(CC1CN(Cc2ccccc2)CCO1)NC1CCSCC1` (configuration not stated) was -15.1%.
As for `Cc1cnn(CC2CCCN2C(=O)c2nccnc2N)c1` (configuration not stated), the figure is -27.6%; as for `CC(=O)c1c(C)nn(CC(=O)Nc2ccc(F)cc2)c1C`, -72%; as for `CC(C)(C)C(=O)NCCCc1nc2ccccc2[nH]1`, 5.68%.
With `CC(C)(C)n1ccc(C(=O)N2CCCC(c3ncc[nH]3)C2)c1` (configuration not stated), the cytotoxicity at 10 µM worked out at 2.96%.
The value for `Cn1nc2c(cc1=O)CN(CC(=O)Nc1nccs1)CC2` was 7.07%.
The value for `O=C(NCC1CC1)c1cc(C2CC2)nc2onc(C3CCCNC3)c12` (configuration not stated) was 4.98%.
The value for `CN1CCC(N(C)C[C@H]2CC[C@@H](Cc3cccc(CO)c3)O2)CC1` was 0.224%; that for `CN1CCOC(C(=O)Nc2nnc(Cc3ccc(F)cc3)[nH]2)C1` (configuration not stated) was -4.95%; that for `O=S(=O)(c1ccc(-c2cnco2)cc1)N1CCCC(O)(CO)CC1` (configuration not stated) was 1.72%.
For the compound `Cc1nc(C)c(C)c(NCCSCc2[nH]cnc2C)n1`, the cytotoxicity at 10 µM was determined as 2.3%.
As for `Cn1cc(CN2C[C@H]3CCC[C@@]3(COc3ccccn3)C2)cn1`, the figure is -107%; as for `Cc1nnc(NCc2ccc(Br)cc2)o1`, 1.66%.
In the case of `COc1cccc2c1OCC(CNC(=O)COCC(F)(F)C(F)F)C2` (configuration not stated), the cytotoxicity at 10 µM is -134%.
As for `Cc1ccc(OC2(C(=O)NC(C)Cc3ccsc3)CCNCC2)cc1` (configuration not stated), the figure is -15.4%; as for `CCOCC1CN(C(=O)C2=CCCC2)Cc2cnn(CC)c21` (configuration not stated), 0.565%.
The value for `CCC(NC(=O)Cn1ccc(=O)n(C)c1=O)c1ccccc1OC` (configuration not stated) was 7.23%; that for `Nc1cc2c(nn1)CCN(C(=O)CCC1CCCCC1)C2` was 6.5%.
As for `COC(=O)CCNC(=O)c1cc(-c2ccc(OC)cc2)nn1C`, the figure is 4.75%; as for `O=C(Nc1nnc(C(F)F)s1)N[C@H](CCO)c1ccccc1`, 1.88%.
Turning to `Cc1ccc(C(=O)N2CCSCC2)cc1NC(=O)NCCO`, the cytotoxicity at 10 µM was -9.64%.
The value for `COCCCNC1N=C(n2nc(C)cc2C)Nc2sc3c(c21)CCCC3` (configuration not stated) was 10.6%; that for `CCO[C@@H]1CCN(C(=O)c2ccnnc2)[C@@H]1Cc1cnn(C)c1` was -62.8%.
As for `O=C(C1CCC1)N1CCc2[nH]cnc2C12CCN(C1CCOCC1)CC2`, the figure is -2.4%; as for `COc1ccc(OCc2cc(C(=O)N3CCN[C@H](C)C3)n[nH]2)c(Cl)c1`, -11.7%.
On to `COCCN(Cc1sccc1C)C(=O)c1c(O)cccc1F`, for which the cytotoxicity at 10 µM was -137%.
As for `CC(C)(C#N)c1ccc(NS(=O)(=O)CC2CCCCO2)cc1` (configuration not stated), the figure is 0.548%.
The value for `Cc1cnc(C(=O)N2C[C@H]3CN(Cc4cccs4)C[C@H]3C2)cn1` was -148%; that for `O=C(NC1CCCCC1)c1c(F)cccc1F` was 3.32%; that for `CS(=O)(=O)CCCN1CCSCC1c1ccc(Cl)cc1` (configuration not stated) was -14.5%.
The value for `Cc1nc(-n2nc(-c3cccs3)cc2N)[nH]c(=O)c1C` was 4.84%; that for `COc1cc(CNc2ccc(Cl)cc2)ccc1OCC(=O)O` was 3.63%; that for `CC(C)Nc1n[nH]c2nc(C3CCN(C(=O)c4ccccn4)C3)ccc12` (configuration not stated) was 17%.
Regarding `CC(=O)N1CCCC(c2nccnc2Nc2nc(C)cc(C)n2)C1` (configuration not stated), the cytotoxicity at 10 µM was 1.43%.
As for `CCn1cc(CN2CCC(O)(Cn3ccc4ncccc43)CC2)cn1`, the figure is -16.3%; as for `N[C@H]1CN(C(=O)c2ccc(Cl)cc2F)C[C@@H]1C1CC1`, -44.3%; as for `Cc1nnc(C(C)Nc2cccc(COCC(F)(F)C(F)F)c2)o1` (configuration not stated), -1.2%.
For the compound `N#CCCN(CC1CCCO1)C(=O)c1ccc(C#N)cc1` (configuration not stated), the cytotoxicity at 10 µM was -2.45%.
The value for `O=C(c1ccco1)N1CCO[C@@H]2CN(c3ncc(F)cn3)CC[C@@H]2C1` was 4.74%; that for `N#CCCCOc1cccc(CN2CCCC2c2ccc[nH]2)c1` (configuration not stated) was -14.5%; that for `Cn1nnnc1SCCNC(=O)c1c[nH]nc1C1CCCCC1` was -0.863%.
As for `CCNC(=O)N1C[C@@H](NC(C)=O)[C@H](c2ccc(C)o2)C1`, the figure is -8.82%; as for `O=C(c1ccco1)N1CCc2c(nc(-c3ccncc3)[nH]c2=O)C1`, 10.4%.
As for `O=C(COc1cccc2c1CCC2=O)NCCc1cccs1`, the figure is 0.79%.
`CCCS(=O)(=O)c1ccc(N2CCN(Cc3ccccc3)CC2)nn1`: the cytotoxicity at 10 µM is -5.93%.
`Cc1nc(C2CCCN(C(=O)CCn3ccccc3=O)C2)no1` (configuration not stated): the cytotoxicity at 10 µM is -9.35%.
In the case of `CCC(CO)N(Cc1cccs1)C(=O)CNS(=O)(=O)c1cccs1` (configuration not stated), the cytotoxicity at 10 µM turned out to be 4.98%.
Turning to `Cc1nn(C)c(C)c1NC(=O)CNc1cccc(CC(F)(F)F)c1`, the cytotoxicity at 10 µM is -4.83%.
With `COCCOCCNC(=O)N1CCc2c(F)ccc(F)c2C1`, the cytotoxicity at 10 µM was -2.23%.
The value for `Cc1cnc(N2CCCC(O)C2)nc1-c1ccnn1C` (configuration not stated) was -0.271%; that for `CCc1ccc(NC(=O)c2ncc(C(N)=O)cc2Cl)cc1F` was -9.86%; that for `Cc1nc(CCN2CCC(Oc3ccccc3F)CC2)cs1` was 6.9%.
As for `O=C(Nc1ccccn1)NC1CCN(c2ccccc2OC(F)F)C1` (configuration not stated), the cytotoxicity at 10 µM was determined as 11.7%.
As for `Cn1ccnc1CN1CCN(CC(O)c2ccccc2)CC1` (configuration not stated), the figure is -11.4%.
As for `COCC(=O)NC[C@]12COC[C@H]1CN(c1ncc(F)cn1)C2`, the figure is -143%; as for `COC(=O)[C@H](CCSC)NC(=O)Cc1c(C)nn(-c2ccccc2)c1C`, -1.65%; as for `Cc1ccc2c(n1)N(CCN(C)C)CCN(C(=O)c1ccc[nH]1)C2`, 6.59%.
In the case of `CCn1ccnc1CN1CCN(CCOc2ccccc2OC)CC1`, the cytotoxicity at 10 µM is -8.83%.
For `CN(Cc1nnc2ccccn12)C(=O)CC1CCCCC1`, the cytotoxicity at 10 µM was determined as 13.7%.
For `CCc1nc(CN(C)C(=O)c2cc(NC(C)=O)ccc2Cl)no1`, the cytotoxicity at 10 µM is -1.71%.
Take `Cc1nc(-c2cccc(C#N)c2)nn1CC1(O)CCCCC1`: the cytotoxicity at 10 µM is -2.62%.
The value for `Fc1ccc(CN2CCCC3(COCCN(Cc4c[nH]nn4)C3)C2)cc1` (configuration not stated) was 4.9%; that for `Cn1ccnc1CN1CC[C@H](O)[C@@H](n2ccc(=O)[nH]c2=O)CC1` was -9.31%; that for `CCC(=O)NCCc1cc2nc(-c3ccncc3)ccn2n1` was 1.65%.
As for `CN1CCN(CC2CC2)C(=O)c2cnc(N3CCC(CO)CC3)nc21`, the figure is -3.14%; as for `COCc1ncc(CN2CCN(C)C(=O)C2C)cn1` (configuration not stated), 1.31%.
As for `COCCN1CCCC12CCCN(c1ncccn1)C2` (configuration not stated), the figure is -6.9%; as for `Cn1cc(CN2CCC(c3ncc(Cl)cc3S(C)(=O)=O)CC2)cn1`, -0.83%.
Consider `CCc1nc(C(=O)N2CCCC2)nn1-c1ccccc1Cl`, for which the cytotoxicity at 10 µM was -3.17%.
The value for `CCOC(=O)C1=NOC(Cc2cc(OC)c3c(c2)OCO3)C1` (configuration not stated) was 9.98%.
Consider `CC(C)c1ncc(S(C)(=O)=O)c(C2CCCNC2)n1` (configuration not stated), for which the cytotoxicity at 10 µM is -1.34%.
As for `O=S1(=O)CCC(n2cc(C3=CCN(CCN4CCCCC4)CC3)cn2)C1` (configuration not stated), the figure is -8.29%.
As for `CN(Cc1cn2c(n1)CN(C1CCOCC1)CC2)Cc1ccco1`, the figure is -64.3%; as for `CNS(=O)(=O)c1cccc(C(C)NCc2ccc(C)c(C)c2)c1` (configuration not stated), 3.92%; as for `CC(Cn1cncn1)NC(=O)NCC(C)(C)c1ccc(F)cc1` (configuration not stated), 13.6%.
As for `Cc1cc(C)cc(C(=O)NCc2ncnn2C)c1`, the cytotoxicity at 10 µM was 4.64%.
The value for `Cc1nn(C)cc1-c1cc(C(=O)NCC(C)(C)c2cccc(F)c2)n[nH]1` was 0.68%; that for `Cc1cncc(Oc2ccc(CO)cc2)n1` was 5.81%.
As for `CC(C)CCN1CCc2cc(C(=O)N(C)C)c(NCC3CC3)nc2CC1`, the figure is 4.71%.
As for `Cc1noc(C(C)N2CCN(CCn3ccccc3=O)CC2)n1` (configuration not stated), the figure is 5.31%; as for `Cn1nccc1-c1cnc2n1CCC21CCN(C(=O)C2(C)CC2)CC1`, -123%.
Turning to `CNC(=O)c1cc2c(nc1NCC1CC1)CCN(S(=O)(=O)C1CC1)CC2`, the cytotoxicity at 10 µM is -13.3%.
As for `O=c1ccncn1Cc1csc(C2CC2)n1`, the figure is -0.572%.
The value for `COc1ccccc1C(=O)N1CCOCC1c1c(C)n[nH]c1C` (configuration not stated) was -8.72%.
As for `CCCC(C)CS(=O)(=O)NCCc1csc(N2CCCC2)n1` (configuration not stated), the figure is 7.47%.
Regarding `CCNC(=O)c1ccc2ccc(N(CC)CC)n2c1`, the cytotoxicity at 10 µM worked out at 1.67%.
Turning to `O=C(NCC1(O)CCCCC1)c1coc(COc2cccc(F)c2)n1`, the cytotoxicity at 10 µM is -136%.
Take `CC(C)Nc1cccc(CNC(=O)N2CCC[C@@H]2CO)c1`: the cytotoxicity at 10 µM was found to be 1.96%.
The value for `Nc1cc(N2CCOCC(Cc3ccc4[nH]ccc4c3)C2)ncn1` (configuration not stated) was -5.69%; that for `CC/C=C(/C)C(=O)N1CCN(C2=NCC(C)S2)CC1` (configuration not stated) was -145%; that for `CN(C)CCNCC1(O)CCCN(Cc2cccc(F)c2F)C1=O` (configuration not stated) was -8.71%.
With `Cc1nc(CN2CC3(CCN(c4cnccn4)C3)CC2=O)cs1` (configuration not stated), the cytotoxicity at 10 µM stood at 1.36%.
Consider `COc1ccc(COCC(=O)N2CCN(CC(C)(C)O)CC2)cc1`, for which the cytotoxicity at 10 µM is -4.92%.
As for `C1CN(c2nc(C3CC3)no2)CCN(C2CCOCC2)C1`, the figure is 0.442%.
